ChEMBL document CHEMBL3627613, “4-Aminoquinoline derivatives as novel Mycobacterium tuberculosis GyrB inhibitors: Structural optimization, synthesis and biological evaluation” (Eur J Med Chem, 2015)
Values after ≈ are worked out from the molar mass of the structure shown. Active and inactive are the calls of the source. No cut-off for these calls is given here.

Legend:
[1] = target: DNA gyrase subunit A/DNA gyrase subunit B (Mycobacterium tuberculosis (strain ATCC 25618 / H37Rv), UniProt P9WG45+P9WG47); assay: Inhibition of DNA gyrase GyrA/GyrB in Mycobacterium tuberculosis incubated for 30 mins assessed as reduction in supercoiling of relaxed relaxed pBR322 DNA by ethidium bromide staining based agarose gel electrophoresis method
[2] = Cytotoxicity against mouse RAW264.7 cells assessed as inhibition of cell viability at 50 uM incubated for 48 hrs at 37 degC by MTT assay relative to control; type: cell-based; settings: read-out: INH
Procedure, shortened: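 RAW 264.7 mouse macrophages, 5×10^5 cells per well, exposed to compound for 48 h at 37 °C under 5% CO2. MTT added 4 h before the end. Formazan dissolved in DMSO and absorbance read at 560 nm against blank. Triplicates, run twice.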

[3] = target: DNA gyrase subunit B (Mycobacterium smegmatis) (UniProt P0C559); assay: Binding affinity to Mycobacterium smegmatis DNA gyrase B assessed as changing in melting temperature of the protein-ligand complex by differential scanning fluorometry; settings: Mycolicibacterium smegmatis
Procedure, shortened: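 His-tagged M. smegmatis GyrB expressed in E. coli BL21(DE3)pLysS and Ni-NTA purified, used at 2 mg/mL. Native protein and protein-ligand complex heated from 25 to 95 °C in 0.1 °C steps with 50X SYPRO orange. Read-out is the Tm shift of the complex relative to native protein.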

[4] = target: DNA gyrase subunit B (Escherichia coli) (UniProt P0AES6); assay: Inhibition of Escherichia coli Inspiralis DNA gyrase B assessed as reduction in ATPase activity at 100 uM incubated for 100 mins by inorganic phosphate detection assay
[5] = system: Mycobacterium tuberculosis; assay: Antimycobacterial activity against Mycobacterium tuberculosis H37Rv assessed as growth inhibition incubated for 7 days by microplate alamar blue assay; type: functional; settings: 168 h
Procedure, shortened: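 M. tuberculosis H37Rv inoculum from fresh LJ medium, resuspended in 7H9 broth (0.1% casitone, 0.5% glycerol, OADC), set to McFarland No. 1 and diluted 1:20. Two-fold serial compound dilutions in 7H9-S, with growth and sterile controls. Incubated 7 days at 37 °C, then alamar blue overnight. MIC is the lowest concentration preventing the blue-to-pink colour change.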

[6] = target: DNA gyrase subunit B (Mycobacterium smegmatis, UniProt P0C559); assay: Inhibition of Mycobacterium smegmatis DNA gyrase B expressed in Escherichia coli BL21 (DE3) pLysS cells assessed as reduction in ATPase activity incubated for 100 mins by inorganic phosphate detection assay; design: species or system Mycolicibacterium smegmatis
[7] = target: DNA gyrase subunit B (Staphylococcus aureus) (UniProt P0A0K8); assay: Inhibition of Staphylococcus aureus DNA gyrase B assessed as reduction in ATPase activity at 100 uM incubated for 100 mins by inorganic phosphate detection assay
Chain of DNA gyrase subunit B (Staphylococcus aureus) (P0A0K8 2-644 limits assumed): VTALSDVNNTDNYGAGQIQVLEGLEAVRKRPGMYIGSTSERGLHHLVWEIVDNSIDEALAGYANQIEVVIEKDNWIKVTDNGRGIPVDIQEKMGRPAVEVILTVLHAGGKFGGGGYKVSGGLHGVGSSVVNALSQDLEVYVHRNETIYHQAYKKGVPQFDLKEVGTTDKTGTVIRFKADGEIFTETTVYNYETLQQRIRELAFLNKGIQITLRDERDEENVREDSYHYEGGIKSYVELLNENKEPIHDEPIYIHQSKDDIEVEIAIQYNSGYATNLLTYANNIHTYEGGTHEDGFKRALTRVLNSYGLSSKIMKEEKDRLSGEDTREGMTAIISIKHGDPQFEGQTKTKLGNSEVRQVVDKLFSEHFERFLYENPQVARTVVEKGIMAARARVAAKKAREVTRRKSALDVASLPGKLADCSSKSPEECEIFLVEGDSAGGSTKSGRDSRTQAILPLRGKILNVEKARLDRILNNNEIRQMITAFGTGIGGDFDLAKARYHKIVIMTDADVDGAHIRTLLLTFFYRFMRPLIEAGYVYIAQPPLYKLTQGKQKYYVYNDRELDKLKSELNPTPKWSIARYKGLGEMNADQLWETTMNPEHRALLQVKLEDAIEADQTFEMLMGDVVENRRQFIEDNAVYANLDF

Chain of DNA gyrase subunit B (Mycobacterium smegmatis) (P0C559 2-675 limits assumed): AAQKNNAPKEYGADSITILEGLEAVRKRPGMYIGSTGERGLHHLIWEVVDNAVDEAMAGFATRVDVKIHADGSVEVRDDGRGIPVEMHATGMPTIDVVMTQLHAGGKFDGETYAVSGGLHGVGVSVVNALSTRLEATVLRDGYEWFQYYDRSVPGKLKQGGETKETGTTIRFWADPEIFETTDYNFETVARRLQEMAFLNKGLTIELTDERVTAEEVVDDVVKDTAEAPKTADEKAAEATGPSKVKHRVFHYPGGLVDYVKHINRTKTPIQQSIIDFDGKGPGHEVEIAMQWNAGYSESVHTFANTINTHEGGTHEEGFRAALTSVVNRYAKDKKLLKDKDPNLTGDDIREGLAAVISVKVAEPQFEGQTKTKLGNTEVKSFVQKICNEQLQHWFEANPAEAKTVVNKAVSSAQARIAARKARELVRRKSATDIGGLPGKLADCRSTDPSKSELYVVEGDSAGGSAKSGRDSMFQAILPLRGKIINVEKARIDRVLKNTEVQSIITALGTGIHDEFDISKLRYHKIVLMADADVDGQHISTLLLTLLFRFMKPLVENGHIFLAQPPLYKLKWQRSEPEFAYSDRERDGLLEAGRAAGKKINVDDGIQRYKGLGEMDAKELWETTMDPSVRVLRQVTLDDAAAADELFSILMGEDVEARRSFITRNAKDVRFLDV
Chain of DNA gyrase subunit A/DNA gyrase subunit B (P9WG45 whole entry): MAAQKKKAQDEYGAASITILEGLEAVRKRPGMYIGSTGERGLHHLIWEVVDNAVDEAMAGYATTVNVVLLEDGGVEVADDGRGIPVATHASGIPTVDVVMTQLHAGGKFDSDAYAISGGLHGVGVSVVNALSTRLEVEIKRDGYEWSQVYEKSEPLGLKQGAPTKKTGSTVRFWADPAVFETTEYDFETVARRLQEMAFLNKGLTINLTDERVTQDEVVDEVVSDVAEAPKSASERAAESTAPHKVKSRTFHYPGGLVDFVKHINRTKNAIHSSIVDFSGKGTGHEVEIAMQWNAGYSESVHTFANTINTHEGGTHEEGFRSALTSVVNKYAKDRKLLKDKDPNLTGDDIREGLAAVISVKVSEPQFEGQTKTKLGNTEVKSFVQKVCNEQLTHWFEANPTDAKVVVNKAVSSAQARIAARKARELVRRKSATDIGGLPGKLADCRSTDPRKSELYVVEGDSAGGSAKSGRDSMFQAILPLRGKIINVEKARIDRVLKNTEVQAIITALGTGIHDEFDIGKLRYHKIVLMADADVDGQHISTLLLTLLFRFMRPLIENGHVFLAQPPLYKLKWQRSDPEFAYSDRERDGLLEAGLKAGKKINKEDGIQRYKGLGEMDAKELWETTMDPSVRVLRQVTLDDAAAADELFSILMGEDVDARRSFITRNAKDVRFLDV
Chain of DNA gyrase subunit A/DNA gyrase subunit B (P9WG47 whole entry): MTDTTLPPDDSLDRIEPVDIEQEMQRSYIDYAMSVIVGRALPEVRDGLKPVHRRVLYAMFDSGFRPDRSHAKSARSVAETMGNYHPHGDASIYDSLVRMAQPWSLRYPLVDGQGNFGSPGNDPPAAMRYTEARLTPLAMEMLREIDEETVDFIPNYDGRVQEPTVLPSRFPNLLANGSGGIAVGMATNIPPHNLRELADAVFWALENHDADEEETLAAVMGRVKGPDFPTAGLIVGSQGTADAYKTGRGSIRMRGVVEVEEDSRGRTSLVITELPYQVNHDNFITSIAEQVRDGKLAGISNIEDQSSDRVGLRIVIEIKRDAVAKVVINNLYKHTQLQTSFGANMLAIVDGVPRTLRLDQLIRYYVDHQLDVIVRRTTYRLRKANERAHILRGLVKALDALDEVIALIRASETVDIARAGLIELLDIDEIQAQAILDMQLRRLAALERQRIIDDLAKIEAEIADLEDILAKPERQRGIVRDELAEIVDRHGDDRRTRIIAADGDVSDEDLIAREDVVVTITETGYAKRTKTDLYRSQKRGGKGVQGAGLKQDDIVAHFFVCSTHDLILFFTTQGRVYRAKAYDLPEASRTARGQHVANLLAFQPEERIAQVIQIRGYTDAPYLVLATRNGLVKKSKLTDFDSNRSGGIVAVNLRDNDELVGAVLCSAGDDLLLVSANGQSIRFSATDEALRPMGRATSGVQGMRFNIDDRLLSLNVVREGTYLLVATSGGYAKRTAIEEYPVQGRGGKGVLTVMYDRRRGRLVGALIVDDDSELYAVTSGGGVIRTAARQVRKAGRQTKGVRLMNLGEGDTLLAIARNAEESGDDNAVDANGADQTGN
Chain of DNA gyrase subunit B (P0C559 whole entry): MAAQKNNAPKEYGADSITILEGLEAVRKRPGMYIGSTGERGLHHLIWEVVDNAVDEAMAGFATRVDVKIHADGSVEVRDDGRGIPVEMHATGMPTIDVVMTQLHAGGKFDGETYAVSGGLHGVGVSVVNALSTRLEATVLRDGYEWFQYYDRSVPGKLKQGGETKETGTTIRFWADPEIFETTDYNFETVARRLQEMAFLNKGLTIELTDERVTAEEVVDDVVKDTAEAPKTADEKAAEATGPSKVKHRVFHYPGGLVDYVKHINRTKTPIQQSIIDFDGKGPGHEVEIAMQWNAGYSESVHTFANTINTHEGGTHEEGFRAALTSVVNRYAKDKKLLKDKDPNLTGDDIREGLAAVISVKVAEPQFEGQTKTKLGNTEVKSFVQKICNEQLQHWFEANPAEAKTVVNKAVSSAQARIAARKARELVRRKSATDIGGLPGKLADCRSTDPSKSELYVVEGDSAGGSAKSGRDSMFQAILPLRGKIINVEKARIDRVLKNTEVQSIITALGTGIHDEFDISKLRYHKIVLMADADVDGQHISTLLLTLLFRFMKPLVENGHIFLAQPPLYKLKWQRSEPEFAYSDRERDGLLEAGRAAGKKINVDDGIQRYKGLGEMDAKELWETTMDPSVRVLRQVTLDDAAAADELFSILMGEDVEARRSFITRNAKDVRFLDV

CCN1CCN(CCCOc2ccc(Nc3c(C(=O)O)cnc4ccc(OC)cc34)cc2)CC1 gave an IC50 [1] of 630 nM, a cytotoxicity at 48 h, 50 µM [2] of 0.66% and a ΔTm [3] of 3.3 °C. For the same molecule, the inhibition [4] was “inactive”, the MIC [5] was 3.3 µM (≈ 1.53 µg/mL) and the IC50 [6] was 860 nM. The inhibition [7] was “inactive”.
